Data on 17 molecules can be found in ChEMBL document CHEMBL1124640, “Synthesis and biological evaluation of certain C-4 substituted pyrazolo[3,4-b]pyridine nucleosides” (1989).

Active and inactive are the calls of the source. The calls are words filed in the database; no cut-off is given here.

One test deals with Human adenovirus 2. In words: Antiviral activity against adeno 2 virus in HeLa cells. Type of test: functional, organism-based.
For a further test, the system named is Visna-maedi virus. In words: Antiviral activity against Visna virus in SCP cells. Type of test: functional, organism-based.
A further test concerns Semliki Forest virus. The test can be described thus: Antiviral activity against semliki forest virus in Vero cells. Type of test: functional, organism-based.
A further test deals with Human alphaherpesvirus 2. In words: Antiviral activity against herpes 2 virus in Vero cells. Conditions: herpes simplex virus type2. Type of test: functional, organism-based.
The subject of test [1] is HeLa. In words: Antiviral activity against rhino 1-A virus in HeLa cells; IA= Inactive. Type of test: functional, cell-based. Conditions: Homo sapiens.
In the next test the test system is Lymphoblastoid cell. The test can be described thus: Ability to inhibit de novo purine nucleotide biosynthesis at a concentration of 100 uM. Type of test: functional. The settings on record: Homo sapiens. In a few lines:
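De novo purine nucleotide synthesis was measured as [14C]formate incorporation in cultured human lymphoblast cells, with compound at 100 μM. Results are given as percent inhibition.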

For test [2], the system named is Vero. In words: Antiviral activity against Para Flu 3 virus in Vero cells; IA= Inactive. Type of test: functional, cell-based. The settings on record: Chlorocebus sabaeus.
For test [3], the system named is Vero. In words: Antiviral activity against semliki forest virus in Vero cells. Type of test: functional, cell-based. Conditions: Chlorocebus sabaeus.
The next test relates to L1210. In words: Cytotoxicity against murine leukemic cell line L1210. Conditions: Mus musculus, read-out: ID50 (the source's name). Type of test: functional.
The nature of test [4]: Cytotoxicity against human B-lymphoblastic cell line WI-L2. Conditions: WIL2, read-out: ID50 (the source's name). Type of test: functional.
The subject of test [5] is HeLa. In words: Antiviral activity against rhino 1-A virus in HeLa cells. Type of test: functional, Homo sapiens.

`COc1ccnc2c1cnn2C1O[C@H](CO)[C@@H](O)[C@@H]1O` (stereo partly specified): the outcome in the test with Human adenovirus 2, in the test with Visna-maedi virus, in the test on Semliki Forest virus and in the test with Human alphaherpesvirus 2 was inactive.
Broadly, the inhibition is the drop in the measured response relative to a control, in per cent. For `[N-]=[N+]=Nc1ccnc2c1cnn2C1O[C@H](CO)[C@@H](O)[C@H]1O` (stereo partly specified), the outcome in the test on Human adenovirus 2, with HeLa [1], in the test with Visna-maedi virus, with Semliki Forest virus, with Vero [2] and in the test on Human alphaherpesvirus 2 was inactive. 100 µM produced 46% inhibition in the test on Lymphoblastoid cell.
For the molecule `Nc1ccnc2c1cnn2C1O[C@H](CO)[C@@H](O)[C@H]1O` (stereo partly specified), the outcome in the test on Human adenovirus 2, in the test on HeLa [1], in the test on Visna-maedi virus, in the test on Vero [3], with Vero [2] and in the test with Human alphaherpesvirus 2 was inactive. The molecule further came in with an inhibition at 100 µM in the test with Lymphoblastoid cell of 36%.
As for `OC[C@H]1OC(n2ncc3cccnc32)[C@@H](O)[C@@H]1O` (stereo partly specified), the result in the test with Human adenovirus 2, with Visna-maedi virus, with Semliki Forest virus and in the test with Human alphaherpesvirus 2 was inactive.
Consider `OC[C@H]1OC(n2ncc3c(Cl)ccnc32)[C@H](O)[C@@H]1O` (stereo partly specified), for which the outcome with Human adenovirus 2, in the test with HeLa [1], in the test with Visna-maedi virus, in the test on Semliki Forest virus, in the test with Vero [2] and in the test with Human alphaherpesvirus 2 was inactive. Moreover, the inhibition at 100 µM in the test on Lymphoblastoid cell was 94%. Besides, the IC50 was 20 µM in the test with L1210 and 18 µM in test [4].
Regarding `COc1ccnc2c1cnn2C1O[C@H](CO)[C@@H](O)[C@H]1O` (stereo partly specified), the outcome in the test on Human adenovirus 2, in the test with Visna-maedi virus, with Semliki Forest virus and in the test on Human alphaherpesvirus 2 was inactive.
`O=C1CC=Nc2c1cnn2C1O[C@H](CO)[C@@H](O)[C@H]1O` (stereo partly specified): the Virus rating in the test with HeLa [5] was 0.6. Testing at 100 µM in the test with Lymphoblastoid cell gave an inhibition of 80%. Besides, the IC50 in the test with L1210 was greater than 100 µM; in test [4], 20 µM.
For the molecule `OC[C@H]1OC(n2ncc3c(Cl)ccnc32)[C@@H](O)[C@@H]1O` (stereo partly specified), the result in the test with Human adenovirus 2, in the test with Visna-maedi virus, with Semliki Forest virus and in the test with Human alphaherpesvirus 2 was inactive.
On to `OC[C@H]1O[C@@H](n2ncc3cccnc32)C[C@@H]1O`, for which the outcome in the test with Human adenovirus 2, with Visna-maedi virus, with Semliki Forest virus and with Human alphaherpesvirus 2 was inactive.
Take `OC[C@H]1OC(n2ncc3c(O)ccnc32)[C@@H](O)[C@@H]1O` (stereo partly specified): the result with Human adenovirus 2, in the test with Visna-maedi virus, in the test on Semliki Forest virus and in the test with Human alphaherpesvirus 2 was inactive.
With `OC[C@H]1OC(n2ncc3cccnc32)[C@H](O)[C@@H]1O` (stereo partly specified), the outcome in the test on Human adenovirus 2, in the test on Visna-maedi virus, in the test on Semliki Forest virus and in the test on Human alphaherpesvirus 2 was inactive.
Take `OC[C@H]1OC(n2ncc3c(OCc4ccccc4)ccnc32)[C@H](O)[C@@H]1O` (stereo partly specified): the outcome in the test on Human adenovirus 2, with Visna-maedi virus, in the test with Semliki Forest virus and in the test with Human alphaherpesvirus 2 was inactive.
As for `Nc1ccnc2c1cnn2[C@H]1C[C@H](O)[C@@H](CO)O1`, the outcome in the test on Human adenovirus 2, in the test on Visna-maedi virus, with Semliki Forest virus and with Human alphaherpesvirus 2 was inactive.
As for `COc1ccnc2c1cnn2[C@H]1C[C@H](O)[C@@H](CO)O1`, the outcome with Human adenovirus 2, with Visna-maedi virus, in the test on Semliki Forest virus and in the test with Human alphaherpesvirus 2 was inactive.
On to `Nc1ccnc2c1cnn2C1O[C@H](CO)[C@@H](O)[C@@H]1O` (stereo partly specified), for which the outcome with Human adenovirus 2, with HeLa [1], in the test with Visna-maedi virus, in the test with Semliki Forest virus, in the test on Vero [2] and with Human alphaherpesvirus 2 was inactive.
In the case of `O=C1CC=Nc2c1cnn2[C@H]1C[C@H](O)[C@@H](CO)O1`, the outcome in the test on Human adenovirus 2, with Visna-maedi virus, in the test on Semliki Forest virus and in the test on Human alphaherpesvirus 2 was inactive.
Regarding `OC[C@H]1O[C@@H](n2ncc3c(Cl)ccnc32)C[C@@H]1O`, the outcome in the test with Human adenovirus 2, in the test with Visna-maedi virus, in the test with Semliki Forest virus and in the test with Human alphaherpesvirus 2 was inactive.
